Experimental data published in publication PMC3662250 (Synlett : accounts and rapid communications in synthetic …, 2010).

Molecular target: human ΔF508-CFTR (Homo sapiens, UniProt P13569, DEL508-508)
Assay: ΔF508-CFTR corrector activity assay
Assay type: cell-based
Conditions: comparison with bithiazole 27 of earlier studies
How it was run: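 FRT cells expressing ΔF508-CFTR, with FRT-null cells as counter-screen. Cells were PBS-washed, then incubated 20 min with forskolin (20 µM) plus genistein (50 µM). Fluorescence (ex 500, em 535 nm) was read 2 s baseline, then 12 s after adding PBS with 137 mM Cl− replaced by I−. Initial slope was extrapolated from an exponential fit of the final 11.5 s. Controls were DMSO vehicle, a bithiazole corrector and CFTRinh-172 inhibition.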

Cc1cccc(Nc2ncnc3onc(-c4ccc(F)cc4)c23)c1C [Compound 7]
Vmax compared with s-cis locked bithiazole 27: greater Vmax value
